M4 antag: CHRM4 antagonism in calcium assay; CHO-hM4 cells, ACh EC80, Fluo-8 calcium fluorescence; inhibition, % at 3 µM; actives 0.73% (n = 360,000); AID 624125;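 active = inhibition above its plate's cutoff, the mean inhibition of sample wells plus 3 SD, cut at about 27% in these data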;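 also: 0% = acetylcholine EC80 with DMSO and 100% = DMSO without agonist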
M4 PAM: potentiates acetylcholine response at human M4 receptor; AID 624126; actives 0.4% (n = 360,000); CHO-K1 hM4/Gqi5, Fluo-8 calcium fluorescence, ACh EC20; 0% = ACh EC20, 100% = maximal ACh; activation, % at 3 µM;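 active = activation above its plate's cutoff, the mean activation of sample wells plus 3 SD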
CHRM5 agonist: agonists of human muscarinic M5 receptor (CHRM5); P08912; CHO-K1 hM5 cells, Fluo-8 calcium fluorescence; 0% DMSO wells, 100% maximal acetylcholine response; activation, % at 3 µM; AID 624037; actives 0.19% (n = 360,000);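 active = activation above the run's mean over test compounds plus 3 SD, cut at about 23% in these data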;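 also: signal is peak over basal fluorescence ratio across the kinetic read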
Target sequence (P08912 whole entry, looked up): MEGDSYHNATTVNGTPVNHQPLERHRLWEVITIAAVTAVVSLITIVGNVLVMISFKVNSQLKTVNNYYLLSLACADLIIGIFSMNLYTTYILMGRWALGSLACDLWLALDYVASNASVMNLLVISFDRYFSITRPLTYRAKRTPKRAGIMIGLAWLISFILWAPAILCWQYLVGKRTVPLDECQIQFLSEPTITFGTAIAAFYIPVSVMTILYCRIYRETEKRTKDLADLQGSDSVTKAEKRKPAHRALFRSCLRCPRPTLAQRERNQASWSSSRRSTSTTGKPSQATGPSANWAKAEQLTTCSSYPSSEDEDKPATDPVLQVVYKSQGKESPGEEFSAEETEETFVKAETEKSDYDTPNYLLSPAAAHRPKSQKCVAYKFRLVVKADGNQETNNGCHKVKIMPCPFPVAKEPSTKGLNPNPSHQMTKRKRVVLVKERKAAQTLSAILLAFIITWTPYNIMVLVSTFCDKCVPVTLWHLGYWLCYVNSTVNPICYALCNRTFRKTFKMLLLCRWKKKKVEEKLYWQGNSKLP
M5 antag: blocks acetylcholine activation of human M5 receptor; P08912; CHO-hM5 cells, Fluo-8 calcium fluorescence, ACh EC80; inhibition, % at 3 µM; actives 0.59% (n = 360,000); AID 624040;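 active = inhibition above a per-plate cutoff, the mean of that plate's test compounds plus 3 SD, cut at about 27% in these data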;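 also: 0% = acetylcholine EC80 with DMSO and 100% = DMSO without agonist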
M4 ag: CHRM4 agonism in calcium assay; CHO-K1 hM4/Gqi5, Fluo-8 calcium fluorescence; vehicle 0%, full acetylcholine response 100%; activation, % at 3 µM; actives 0.14% (n = 360,000); AID 624127;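 active = activation above the run mean over all test wells plus 3 SD, cut at about 32% in these data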;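 also: peak over basal fluorescence ratio per well then scaled between controls; 0% = DMSO wells and 100% = acetylcholine at EC100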
CHRM5 PAM: potentiates acetylcholine response at human M5 receptor. P08912. CHO-K1 hM5, Fluo-8 calcium, ACh EC20 PAM; 0% = ACh EC20, 100% = ACh EC100. activation, % at 3 µM. actives 0.3% (n = 360,000);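 active = activation above the run cutoff, the mean activation of all test compounds plus 3 SD, cut at about 18% in these data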
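System – CHO-K1 hM5 cells · Compound – 3 µM, single dose · Incubation – compound preincubation 140 s before EC20 acetylcholine addition · Technique – Fluo-8 calcium fluorescence · Measure – Max/basal fluorescence ratio as % of EC20–EC100 ACh window · Benchmarks – low control EC20 acetylcholine (0%), high control EC100 acetylcholine (100%) · Replication – singlicate, one well per test compound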
* marks the source's active call; other numbers are inactive results. In the library only some 1.8% were active in any assay of this set; here they are far more common.

SMILES	M4 antag	M4 PAM	CHRM5 agonist	M5 antag	M4 ag	CHRM5 PAM
COc1ccccc1N1CCN(C(=O)c2cn(Cc3ccccc3)nc2-c2cccnc2)CC1	-6	14	29*	-3	10	-10
COc1ccc(C(=O)C2CCCN(Cc3nc4ccccc4nc3C)C2)cc1OC (centres undefined)	-8	-2	-4	-3	1	0
CCOC(=O)c1ccc(NC(=O)c2cccc(S(=O)(=O)N3CCOCC3)c2)cc1	38*	-17	5	15	20	-24
O=C(Nc1ccc(OC(F)F)c(Cl)c1)c1cccc(OC(F)F)c1	10	-21	-5	40*	7	-22
CC(OC(=O)CCN=C1NS(=O)(=O)c2ccccc21)C(=O)Nc1ccc(F)c(F)c1F (centres undefined)	-14	17	-3	-11	1	6
CC(=O)C[C@H]1SC[C@@H](C(C)C)N1S(=O)(=O)c1ccc(C)cc1	13	6	-2	11	-1	-1
C#CCOCCOCCOCCNc1nc(N2CCN(C(=O)CCCCCCCCCCNC(=O)[C@H]([C@@H](C)CC)n3cc(CCCCN=C(N)N)nn3)CC2)nc(N2CCN(C(=O)CCCCCCCCCCNC(=O)[C@H](CO)n3cc(CCCCCN)nn3)CC2)n1	34*	-13	-7	23	1	-10
CCC(C)(C)C(=O)Nc1ncc(S(=O)(=O)c2ccc([N+](=O)[O-])cc2)s1	5	-5	16	9	12	-9
c1cc2c3c(cccc3c1)C(N1CCOCC1)=N2	-1	-7	-5	12	1	9
O=C(NNc1ccc(F)cc1F)c1c(F)cccc1Cl	-6	-9	5	-15	1	9
CC(=O)Nc1cccc(/C(C)=N/Nc2ccc(S(=O)(=O)Nc3ccccc3C(=O)O)cc2[N+](=O)[O-])c1	-13	20*	2	9	-2	-3
CCNc1nc(NCC)nc(N/N=C/c2ccc(Br)cc2)n1	-5	-8	-3	-3	6	-7
COc1ccc(CN(C)C(=O)c2ccc(Oc3ccccc3)cc2)cc1F	6	-3	-4	11	1	-5
O=C(O)c1cccc(-n2c(-c3cnccn3)n[nH]c2=S)c1	-6	4	3	-7	1	18*
COc1ccc(C(CNC(=O)C2CCN(S(=O)(=O)c3ccc(F)cc3)CC2)N(C)C)cc1 (centres undefined)	-2	-9	-4	11	0	-6
CC(=O)c1ccc(N2CCC(c3cc(-c4ccc(Cl)cc4)n[nH]3)CC2)c([N+](=O)[O-])c1	29*	-16	1	14	4	-10
COC(=O)[C@@]12C[C@@H](CC(=O)NCc3cccc(C(F)(F)F)c3)C(=O)N(CCc3ccc(OC)c(OC)c3)C1=CCC(C)(C)C2	27*	-15	4	19	33*	-13
Nc1cc(N)cc(-c2nc3ccccc3[nH]2)c1	26*	9	0	-5	0	5
O=S(=O)(/C(=C\c1ccc(C(F)(F)F)cc1)c1nc2ccccc2[nH]1)c1ccccc1	44*	-7	5	13	3	8
CCCCn1nnnc1C1(C)CCC(=O)N1Cc1cccnc1 (centres undefined)	15	3	4	-3	0	-8
O=C(NC1CC2CCC(C1)N2C(=O)NCc1ccccc1)C1CC1 (centres undefined)	30*	-16	-6	-3	1	2
CC(C)CNc1nc(N)c([N+](=O)[O-])c(NCC2CCCO2)n1 (centres undefined)	1	35*	-1	-6	2	11
Cc1c(OCC(=O)N[C@@H](Cc2ccccc2)C(=O)O)ccc2c1oc(=O)c1ccccc12	-9	8	2	1	0	2
O=C(NCc1ccccc1)c1ccc(CS(=O)(=O)c2ccc(Br)cc2)o1	-8	-4	3	6	8	-7
COc1ccc(NC(=O)CSc2nc(N)c(NC(=O)c3ccccc3F)c(=O)[nH]2)cc1	2	17*	-2	10	1	1
NC(=O)c1ccsc1NC(=O)COC(=O)/C=C/c1ccccc1	22	-16	7	23	27	-30
Cc1c(NC(=O)c2cccs2)cccc1-c1nc2ccccc2s1	31*	-1	2	19	9	2
